These results are taken from ChEMBL document CHEMBL1140898, “Targeting the fatty acid biosynthesis enzyme, beta-ketoacyl-acyl carrier protein synthase III (PfKASIII), in the identification of novel antimalarial agents” (J Med Chem, 2009).

The subject of series [1] is Plasmodium falciparum. The series is described as follows: Antimalarial activity against […] by [3H]hypoxanthine uptake. Format: functional, organism-based.
Series [2] has as its system Plasmodium falciparum. The series is described as follows: Antimalarial activity against Plasmodium falciparum TM91C235 by [3H]hypoxanthine uptake. It counts as functional, organism-based.
Series [3] in a line: Cytotoxicity against mouse J774.G8 cells after 72 hrs by MTS assay. It counts as cell-based. An outline of the steps:
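Murine J774 macrophage subclone G8 grown in DMEM with 10% fetal calf serum, 2 mM L-glutamine, 50 μg/mL gentamicin, 5% CO2, 37 °C. Seeded at 1 × 10^4 cells/well and left 24 h. Compound dilutions in medium or vehicle added, then 72 h exposure. MTS tetrazolium added for 1–2 h at 37 °C, OD read at 490 nm. Vehicle control values subtracted.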
(In general: Formazan colour is commonly taken as a measure of viable cells.)

Series [4] in a line: Therapeutic index, ratio of IC50 for mice (Mus musculus) J774.G8 cells to IC50 for chloroquine-resistant Plasmodium falciparum W2. Conditions: J774.G8 cells versus Plasmodium falciparum W2.
Series [5] relates to Plasmodium falciparum. The series is described as follows: Antimalarial activity against […] by [3H]hypoxanthine uptake. Format: functional, organism-based.
Series [6] can be described thus: Inhibition of Plasmodium falciparum KAS3 expressed in Escherichia coli assessed as transfer of [1-14C]acetyl-CoA to [1-14C]acetyl-ACP. An outline of the steps:
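Recombinant 6xHIS-tagged P. falciparum KASIII and 6xHIS-ACP expressed in E. coli and purified. Radiometric filter assay of [1-14C]-acetyl-CoA transfer to ACP, 25 min at 37 °C, quenched with 10% TCA. Product captured on P81 cellulose filters, washed with TCA and counted by scintillation. […] IC50 by variable-slope nonlinear regression, curves accepted at R2 >0.80.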

The term IC50 denotes the concentration needed to halve the response being measured.

`O=S(=O)(c1cccc(S(=O)(=O)c2cc(O)ccc2O)c1)c1cc(O)ccc1O`: the IC50 in the series on Plasmodium falciparum [1] was 7.1 µM; with Plasmodium falciparum [2], 4.5 µM; in series [3], more than 1180 µM; in the series on Plasmodium falciparum [5] it was 26 µM; in series [6], 38.2 µM. The selectivity ratio in series [4] is more than 169.
